OXTR ag: activates the human oxytocin receptor | P30559 | CHO-OTR cells, Fluo-8 calcium fluorescence; normalized: DMSO 0%, oxytocin 100% | activation, % at 3 µM | 0.32% of 320,000 active | AID 2435;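 active = activation above the mean of all tested compounds plus 3 SD, cutoff set per screening run, cut at about 20% in these data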;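 also: peak over basal fluorescence ratio from a 100 s FLIPR kinetic read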
OX1R antag-1: human HCRTR1 antagonism | 0.43% of 330,000 active | AID 434989 | inhibition, % at 5 µM | CHO/OX1R cells, Fluo-8 calcium fluorescence, orexin A | O43613;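 active = inhibition above its plate's threshold, mean inhibition of all tested compounds on the plate plus 3 SD, cut at about 37% in these data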
Target sequence (O43613 whole entry, looked up): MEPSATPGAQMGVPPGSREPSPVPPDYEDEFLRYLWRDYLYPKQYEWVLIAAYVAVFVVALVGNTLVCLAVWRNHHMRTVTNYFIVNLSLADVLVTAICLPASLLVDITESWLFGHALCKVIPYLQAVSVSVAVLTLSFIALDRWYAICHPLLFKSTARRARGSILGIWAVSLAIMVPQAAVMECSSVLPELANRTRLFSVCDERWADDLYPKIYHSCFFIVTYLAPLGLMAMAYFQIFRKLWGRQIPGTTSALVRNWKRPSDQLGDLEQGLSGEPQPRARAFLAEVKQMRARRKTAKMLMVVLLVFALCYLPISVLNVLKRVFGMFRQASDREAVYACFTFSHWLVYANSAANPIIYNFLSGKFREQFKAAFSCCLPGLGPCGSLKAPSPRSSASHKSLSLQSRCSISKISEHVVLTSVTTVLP
CHO parental Ca: signal in parental CHO cells, OX1R antagonist counter-screen. parental CHO-K1, ATP-induced calcium, Fluo-8 fluorescence. inhibition, % at 5.6 µM. 0.63% of 330,000 active;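 active = inhibition above that plate's mean sample inhibition plus 3 SD, cut at about 26% in these data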
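Assay system: parental CHO cells; Read-out basis: percent inhibition of ATP-evoked calcium rise, normalized to controls; Benchmarks: ATP and no-ATP DMSO wells; Compound dosing: single nominal dose of 5.6 µM per compound; Signal: Fluo-8 calcium dye fluorescence; Also added: ATP as calcium-mobilizing challenge; Repeats: singlicate.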
OXTR potentiate: potentiates the human oxytocin receptor response. 0.061% of 320,000 active. activation, % at 3 µM. CHO-OTR cells, Fluo-8 calcium fluorescence, potentiator mode; 0% = oxytocin EC15, 100% = EC100. P30559;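 active = activation above that plate's cutoff, the mean activation of tested compounds plus 3 SD, cut at about 6.6% in these data, passing the limit was not always enough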
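System: human OTR in CHO cells / Also added: sub-maximal oxytocin, roughly EC15 / Control set: EC15 oxytocin low, 75 nM oxytocin high / Schedule: 6 min compound pre-incubation at room temperature, 100 s kinetic read / Compound: single-point 3.0 µM / Replication: singlicate / Technique: Fluo-8 calcium dye fluorescence / Read-out basis: % activation of max/min ratio relative to oxytocin controls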
V1aR counter: activates human V1a receptor in oxytocin agonist counter-screen; CHO-V1R cells, Fluo-8 calcium fluorescence, agonist mode; 0% DMSO, 100% 3 nM vasopressin; activation, % at 3 µM; P37288; 0.25% of 320,000 active;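 active = activation above the mean activation of all tested compounds plus 3 SD, per screening run, cut at about 20% in these data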;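 also: signal is peak over basal fluorescence ratio across a 100 second FLIPR read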
OX1R antag-2: OX1R (human) antagonism; inhibition, % at 6.6 µM; OX1R-expressing cells, FRET antagonist read-out; 1.8% of 330,000 active; O43613; in the data active = inhibition mostly above about 38%, no sharp cut-off; inactive = mostly below about 40%
Of the large screens only hits and unclear results are named; the others gave an inactive call. Rows were chosen to be rich in hits. Some 2.6% of all compounds tested hit in one or more screens of this group.

N=c1c(C(=O)NC2CCCC2)cc2c(=O)n3ccccc3nc2n1CCCN1CCOCC1	OX1R antag-2 44.5
COc1ccc(C(=O)NCC(=O)N=Nc2c(O)n(C)c3ccccc23)cc1OC	OX1R antag-2 57
CCN(CC)c1ccc(C(=O)NNC(=O)CNC(=O)c2cccs2)cc1	none
CCCCn1c(N)c(N(CCOC)C(=O)CN(C)S(=O)(=O)c2ccc(F)cc2)c(=O)[nH]c1=O	none
Cc1ccc(CNCc2cc(Cl)ccc2O)cc1	none
COc1ccc(C(=O)Nc2ccc(N3CCCC3)cc2)cc1	none
CCC(=O)NC(c1cccs1)c1cc(Cl)c2ccccc2c1O (centres undefined)	OX1R antag-2 48
CCOC(=O)c1nn(-c2ccc(C)cc2)c(=O)c2c(N)scc12	OX1R antag-2 77
Cc1nn(C)c(C)c1CN(Cc1nc(CCC(C)C)no1)C(C)C	CHO parental Ca 41.1
O=C(NNC(=O)c1cc(-c2ccccc2)nn1-c1ccccc1)c1ccccc1	none
O=c1[nH]c(-c2ccc(Cl)cc2)nc(=S)[nH]1	none
CCOc1ccc(N=Cc2ccc3ccccc3c2)cc1	none
CCCc1cc(=O)oc2c3c(cc(OCC(=O)NCCN4CCOCC4)c12)OC(C)(C)CC3	none
C#CCOCCOCCOCCNc1nc(N2CCN(C(=O)[C@H](CCC(=O)O)n3cc([C@@H](N)CC(N)=O)nn3)CC2)nc(N2CCN(C(=O)[C@H](CCC(=O)O)n3cc([C@@H](N)CC(N)=O)nn3)CC2)n1	none
CC(=O)Oc1ccc(/C=C2/Oc3ccccc3C2=O)cc1	CHO parental Ca 49
Cc1noc(C)c1CSc1nc2ccccc2[nH]1	none
Cc1nc(SCC(=O)N2CCN(c3ccccn3)CC2)c(C#N)c(C)c1C	none
COc1ccc(NC(=O)C2CCCN2S(=O)(=O)c2cccc3nsnc23)c(OC)c1 (centres undefined)	OX1R antag-2 56.7
CN1CCN(Cc2c(O)ccc3c(-c4ccccc4)cc(=O)oc23)CC1	none
CC1CC(C)CN(C(=O)C2CCN(S(=O)(=O)c3cccc4cccnc34)CC2)C1 (centres undefined)	none
Cc1ccc2c(c1)c1c(n2CCc2ccc(C)nc2)CCN(C)C1	none
O=C(CSc1nnc(CNC(=O)c2ccco2)o1)Nc1ccc(Br)cc1	none
COc1ccc(CCN(C)C(=S)Nc2cccc(C)c2)cc1OC	none
CC(=O)c1ccc(S(=O)(=O)NCCC(=O)OCC(=O)N(Cc2ccccc2)C(C)(C)C)cc1	none
O=C(N1CCCCC1)N1CCN(S(=O)(=O)c2cccc([N+](=O)[O-])c2)CC1	none
O=C(NCc1ccco1)C(Cc1ccccc1)NS(=O)(=O)c1cccc2nsnc12 (centres undefined)	OX1R antag-2 50.8
O=S(=O)(NCC1CCCO1)c1ccc(-c2ccc(Cl)cc2)cc1 (centres undefined)	CHO parental Ca 35.9
Cc1cccc(C)c1OCC(O)CN1CCc2ccccc2C1 (centres undefined)	none
O=C1CS/C(=N/N=C/c2ccc(OS(=O)(=O)c3ccccc3)cc2)N1	OX1R antag-2 70
O=C(Oc1ccc2ccc(=O)oc2c1)c1ccc([N+](=O)[O-])cc1	none
Nc1ncnc(Sc2ccccc2)c1[N+](=O)[O-]	OX1R antag-2 46.4
O=C(Nc1ccccc1)Nc1cccc2ccccc12	none
O=C1N/C(=C/c2ccc(N3CCCC3)cc2)C(=O)N1c1ccccc1	none
COc1ccc(CCNC(=O)CSc2ccc(-c3cccs3)nn2)cc1	OX1R antag-2 41
Cc1ccc2cccc(OCC(=O)Nc3cccc(S(=O)(=O)N4CCCC4)c3)c2n1	none
Cc1ccc(S(=O)(=O)Nc2ccccc2-c2nc3ccccc3[nH]c2=O)cc1	none
COc1ccc(NC(=O)c2cccc(NC(=O)c3ccccc3)c2)cc1	none
C=CCn1c(O)c(N=NC(=O)CNC(=O)c2ccncc2)c2ccccc21	OX1R antag-2 67
O=C(COC(=O)[C@@H]1CCCN1C(=O)c1cccs1)Nc1ccc(F)cc1[N+](=O)[O-]	OX1R antag-2 63.9
Cc1ccc(S(=O)(=O)N2CCOCC2)c2nsnc12	OX1R antag-2 41.4
COc1cc(/C=C2\CC/C(=C\c3ccc(OCCO)c(OC)c3)C2=O)ccc1OCCO	OXTR ag 30, V1aR counter 43
O=C(C1CCC1)N1CCc2cc(S(=O)(=O)NCCN3CCN(c4ccccc4F)CC3)ccc21	CHO parental Ca 51
COc1cc(/C=C/C(=O)OCC(=O)Nc2ccc([N+](=O)[O-])cc2)ccc1O	OXTR ag 21.4, V1aR counter 30.0
CCCOc1nc2c(c(=O)n(C)c(=O)n2C)n1Cc1cccc2ccccc12	OX1R antag-1 68.0, CHO parental Ca 38.5
COc1ccccc1C(=O)Nc1ccc(-c2nnn(CC(=O)NCc3ccco3)n2)cc1	none
Cc1[nH]c(C)c(S(=O)(=O)N2CCN(c3ccccc3)CC2)c1C(=O)N1CCCCC1	none
O=C(CN1C(=O)C(c2ccc(F)cc2)=NC12CCCC2)Nc1ccc(F)cc1	CHO parental Ca 27
CCCN1C(=O)c2ccc(C(=O)NC3=NCCS3)cc2C1=O	OX1R antag-2 44.7
COc1ccc2c3c(cccc13)N(C)N=C2C	OX1R antag-2 66.3
Cn1ccsc1=NC(=O)c1ccc([N+](=O)[O-])o1	OX1R antag-2 105.2
O=C(Nc1ccc(C(=O)N2CCOCC2)cc1)c1ccc([N+](=O)[O-])cc1	OX1R antag-2 43.7
COc1ccc(NC(=O)CSc2nc3c(sc4ccccc43)c(=O)n2CCCN2CCCC2)cc1	none
COc1cc(Nc2ccc(S(N)(=O)=O)cc2)c([N+](=O)[O-])nc1[N+](=O)[O-]	OX1R antag-2 47.9
COC(=O)C1CCCN1S(=O)(=O)c1ccc2ccccc2c1 (centres undefined)	none
Cc1ccc(C)c(N2CCN(C(=O)c3nn(C)c4c3CS(=O)(=O)c3ccccc3-4)CC2)c1	none
Cc1ccc(NC(=O)c2ccc([N+](=O)[O-])o2)c(C)c1	none
N#C/C(=C\c1ccc(N2CCCCC2)o1)C(=O)Nc1cccc(Br)c1	OXTR ag 187, OX1R antag-1 92, CHO parental Ca 83, V1aR counter 199
Oc1ccc(Nc2nc(-c3ccccc3)nc3ccccc23)cc1	none
O=C(NNC(=O)c1ccccc1O)c1ccc(Cl)c(S(=O)(=O)N2CCc3ccccc32)c1	OX1R antag-1 40, CHO parental Ca 57, OX1R antag-2 62
CCN(CC)S(=O)(=O)c1ccc(N=NC2=C(O)CCCC2=O)cc1	OX1R antag-2 54.9

High-throughput results as filed in PubChem.
